Screens (PubChem BioAssay)
This is a sample that favours compounds with a hit; in the whole collection about 1.5% have one here.
PKD1 kinase inh – inhibitors of human PKD1 kinase, biochemical, fluorescence polarization. AID 797, 2007. 200,000 tested, 0.056% active. PKD1 kinase fluorescence polarization assay. Serine/threonine-protein kinase D1 (Homo sapiens), Q15139. inhibition, % (test concentration not listed); in the data active = inhibition above about 50%
Target sequence (Q15139 whole entry, looked up): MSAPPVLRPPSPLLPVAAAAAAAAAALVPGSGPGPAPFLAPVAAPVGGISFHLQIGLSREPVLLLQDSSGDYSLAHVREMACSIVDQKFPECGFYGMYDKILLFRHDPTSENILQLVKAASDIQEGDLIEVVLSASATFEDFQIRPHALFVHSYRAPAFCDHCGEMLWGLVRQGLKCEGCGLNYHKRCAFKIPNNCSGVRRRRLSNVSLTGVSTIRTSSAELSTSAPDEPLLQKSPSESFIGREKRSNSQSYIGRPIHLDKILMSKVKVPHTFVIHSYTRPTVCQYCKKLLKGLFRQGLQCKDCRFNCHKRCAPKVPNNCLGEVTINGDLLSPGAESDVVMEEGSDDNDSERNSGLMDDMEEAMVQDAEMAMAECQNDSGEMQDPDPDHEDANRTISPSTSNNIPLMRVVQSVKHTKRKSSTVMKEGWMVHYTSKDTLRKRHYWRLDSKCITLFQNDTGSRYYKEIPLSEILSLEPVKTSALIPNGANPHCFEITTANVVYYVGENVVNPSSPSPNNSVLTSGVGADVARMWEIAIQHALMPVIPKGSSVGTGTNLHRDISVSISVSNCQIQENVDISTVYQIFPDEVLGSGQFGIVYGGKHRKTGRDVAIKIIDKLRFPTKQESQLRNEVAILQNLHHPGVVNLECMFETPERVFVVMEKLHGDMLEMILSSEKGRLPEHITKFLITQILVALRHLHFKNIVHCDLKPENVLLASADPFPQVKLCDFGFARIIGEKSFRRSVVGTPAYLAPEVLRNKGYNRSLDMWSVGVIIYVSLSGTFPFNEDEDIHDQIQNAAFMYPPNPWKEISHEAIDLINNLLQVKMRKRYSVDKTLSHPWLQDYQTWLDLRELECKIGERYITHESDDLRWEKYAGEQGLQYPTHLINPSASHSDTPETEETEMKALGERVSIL
Hsp70 act – Hsp70 transcriptional activators, primary screen, cell-based, HeLa, Hsp70 promoter luciferase, luminescence, 10 µM. HeLa Hsp70 promoter luciferase reporter; scaled: vehicle 0, proteasome-inhibitor control 100%. activation, % at 10 µM. 200,000 tested, 0.04% active. AID 1203, 2008;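 active = activation above the mean across all tested compounds plus 3 SD, cutoff set per campaign, cut at about 5.5% in these data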
p97 inhibitor – inhibitors of human p97 ATPase, primary screen, biochemical; inhibition, % at 8 µM; recombinant p97 ATPase, Kinase-Glo ATP luminescence, 3 h; 220,000 tested, 0.42% active; in the data active = inhibition above about 15%
PP5 inh – PP5 phosphatase inhibitors, primary screen, biochemical, fluorescence; purified PP5c, OMFP substrate fluorescence; Serine/threonine-protein phosphatase 5 (Homo sapiens), P53041; inhibition, % at 6.7 µM; 320,000 tested, 0.18% active;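 active = inhibition above the campaign's mean inhibition across all tested compounds plus 3 SD, cut at about 9.5% in these data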
RBBP9 inh – human RBBP9 inhibitors, primary screen, biochemical, fluorescence polarization, FP-Rh probe, HTS. recombinant RBBP9. inhibition, % at 7.94 µM. 220,000 tested, 0.2% active. AID 1515, 2009;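 active = inhibition above the campaign mean of all tested compounds plus 3 SD, cut at about 14% in these data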
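System: RBBP9 protein / Quantity: 2.5 µM RBBP9 dispensing solution, before mixing / Also added: Serine-hydrolase probe FP-Rh, 375 nM pre-mixing / Dosing: 7.94 µM single dose, 0.794% DMSO / Timing: enzyme-compound preincubation 30 min, then probe labeling 45 min, 25 °C / Signal: FP readout at 525/598 nm / Controls: DMSO-treated enzyme wells and wells lacking RBBP9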
PP1 inh – PP1-alpha phosphatase inhibitors, primary screen, counter-screen for PP5 inhibitor project, biochemical, fluorescence, OMFP substrate, single point. Serine/threonine-protein phosphatase PP1-alpha catalytic subunit (Homo sapiens), P62136. purified PP1alpha. inhibition, % at 6.7 µM. 320,000 tested, 0.9% active. AID 2235, 2010;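 active = inhibition above the mean inhibition of all tested compounds plus 3 SD, computed separately for each screening campaign, cut at about 15% in these data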
RBBP9 inh conf – human RBBP9 inhibitors, retest, confirmation, biochemical, fluorescence polarization, FP-Rh probe, triplicate; 410 tested, 36% active; shares compounds with RBBP9 inh; recombinant RBBP9; inhibition, % at 7.94 µM;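 active = inhibition above the hit cutoff derived for the primary screen, cut at about 15% in these data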
PP5 inh confirm – PP5 phosphatase inhibitors, confirmation, biochemical, fluorescence, human. Purified PP5, fluorogenic phosphatase substrate. inhibition, % at 6.7 µM. shares compounds with PP5 inh. 460 tested, 22% active; in the data active = inhibition above about 9.5%
PP1 inh counter – PP1 phosphatase inhibitors, counter-screen for PP5 inhibitor project, biochemical, fluorescence, triplicate; inhibition, % at 6.7 µM; 460 tested, 4% active; AID 2355, 2010; PP1 enzyme, fluorescent phosphatase substrate; shares compounds with PP5 inh; in the data active = inhibition above about 16%
PP1 confirm – PP1 phosphatase inhibitors, confirmation, biochemical, fluorescence, OMFP substrate, triplicate | purified PP1alpha | shares compounds with PP1 inh | inhibition, % at 6.7 µM | AID 2358, 2010 | 1,900 tested, 52% active;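 active = mean PP1 inhibition above a set limit taken from the earlier primary screen, cut at about 15% in these data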
PP5 counter – PP5 phosphatase inhibition by PP1 hits, confirmation, counter-screen for PP1 inhibitor project, biochemical, fluorescence, triplicate | 1,900 tested, 4% active | inhibition, % at 6.7 µM | purified PP5c, OMFP fluorescence | shares compounds with PP1 inh | AID 2360, 2010;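 active = mean PP5 inhibition over triplicate wells above about 9.5% taken from the earlier PP1 screen, limit read from the data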
Each line names hits and unclear results; the compound was inactive in the other large screens (follow-up assays come after a bar, where shown).

Cc1cc(N)ccc1-n1c(C)ccc1C	RBBP9 inh 31.3 | RBBP9 inh conf inactive
O=C(Nc1ccccc1F)c1ccc(COc2ccc(Cl)cc2Cl)o1	none
Cc1cccc(N2CCN(C(=O)c3cc(S(=O)(=O)N(C)C)ccc3N3CCCC3)CC2)c1C	RBBP9 inh 14.5 | RBBP9 inh conf inactive
O=C(Nc1ccc(Br)cc1)c1cccn1-c1ncc(C(F)(F)F)cc1Cl	PP5 inh 10.5 | PP5 inh confirm inactive | PP1 inh counter inactive
CCCCC[C@H](O)/C=C/[C@@H]1[C@@H](C/C=C\CCCC(=O)OC)[C@@H](O)C[C@H]1O	RBBP9 inh 18.0, PP1 inh 46.3 | RBBP9 inh conf 28.0 | PP1 confirm 43.1 | PP5 counter inactive
N/C(CN1CCSCC1)=N\OCc1c(F)cccc1Cl	none (no result: PKD1 kinase inh, Hsp70 act)
CCN(CC)S(=O)(=O)c1cccc(C(=O)N/N=C/c2ccc(O)c(O)c2O)c1	RBBP9 inh 17.8, PP1 inh 20.1 | RBBP9 inh conf 66.0 | PP1 confirm 32.9 | PP5 counter inactive
O=Cc1cc(N=Nc2cccc(C(=O)O)c2)ccc1O	RBBP9 inh 18.2 | RBBP9 inh conf inactive
O=c1c2cc(N3CCOCC3)ccc2[nH]c(=S)n1Cc1ccccn1	RBBP9 inh 14.9 | RBBP9 inh conf inactive
O=C(NNC(=O)c1cc(-c2ccco2)nc2ccccc12)c1ccccc1	none (no result: PKD1 kinase inh, Hsp70 act)
O=C(COc1ccc([N+](=O)[O-])cc1)Nc1cc(S(=O)(=O)N2CCCCC2)ccc1N1CCCCC1	none (no result: PKD1 kinase inh, Hsp70 act, p97 inhibitor, RBBP9 inh)
CCn1c(CSc2nnc(-c3ccncc3)n2C)nc2cc(C(=O)O)ccc21	RBBP9 inh 17.3 (no result: PKD1 kinase inh, Hsp70 act) | RBBP9 inh conf 21.5
CSc1cccc(NC(=S)N(CCCN2CCCC(C)C2)Cc2cccs2)c1 (stereo unspecified)	none
CC(C)(C)OC(=O)N[C@@H](Cc1ccccc1)C(=O)N[C@@H](CO)[C@H](O)[C@@H]1C[C@@H]1C(=O)NC1CC1	none (no result: PKD1 kinase inh, Hsp70 act, p97 inhibitor, RBBP9 inh)
Brc1ccccc1C1CC(c2ccccc2)=Nc2ccccc2N1 (stereo unspecified)	none
COc1ccccc1CNC(=O)N/C=C/c1ccc(Cl)cc1	none
Cc1cccc(-c2nnc(NC(=O)c3ccc(Cl)cc3)o2)c1	PP5 inh 9.6 | PP5 inh confirm inactive | PP1 inh counter 24.0
COc1ccc(-c2nc(-c3ccccn3)ncc2S(C)(=O)=O)cc1	none
O=C(Nc1ccn(Cc2c(F)c(F)cc(F)c2F)n1)c1ccc(COc2ccc(Cl)cc2Cl)o1	PP5 inh 9.8 | PP5 inh confirm inactive | PP1 inh counter inactive
O=c1c2ccccc2[nH]c(=S)n1CCCN1CCOCC1	RBBP9 inh 14.7 | RBBP9 inh conf inactive
COc1ccc(NC(=O)C2(c3ccccc3)CCCC2)cc1	none
COc1cccc(CNC(=O)c2cc(=O)[nH]c3ccc(S(=O)(=O)N4CCOCC4)cc23)c1	none (no result: PKD1 kinase inh, Hsp70 act, p97 inhibitor, RBBP9 inh)
CCOc1ccc(NC(=O)COC(=O)CCCc2c[nH]c3ccccc23)cc1	PP5 inh 9.8 | PP5 inh confirm inactive | PP1 inh counter inactive
O=C(CSc1nc(=O)n(CCCN2CCOCC2)c2c1CCCC2)Nc1ccc(Cl)cc1	none (no result: PKD1 kinase inh, Hsp70 act, p97 inhibitor, RBBP9 inh)
CNS(=O)(=O)c1ccc2ccccc2c1	RBBP9 inh 19.4 (no result: PKD1 kinase inh, Hsp70 act) | RBBP9 inh conf inactive
Oc1ccc(Nc2nc(-c3ccc(O)cc3)cs2)cc1	p97 inhibitor 14.8, RBBP9 inh 18.1 | RBBP9 inh conf 14.3
O=C(CSc1ccccc1)N1CCN(c2ccc(F)cc2)CC1	none (no result: PKD1 kinase inh, Hsp70 act, p97 inhibitor, RBBP9 inh)
COc1cc(/C=C2\SC(=Nc3ccc(O)cc3)NC2=O)cc(OC)c1OC	none (no result: PKD1 kinase inh, Hsp70 act)
CCc1nc(C(N)=O)c2[nH]c(=O)n(-c3ccccc3F)c2n1	none (no result: PKD1 kinase inh, Hsp70 act, p97 inhibitor, RBBP9 inh)
CCOC(=O)Cn1c(=NC(=O)c2ccc([N+](=O)[O-])s2)sc2ccccc21	none
CCc1nnc(NC(=O)C2Cc3ccccc3CN2S(=O)(=O)CC)s1 (stereo unspecified)	none
COc1ccc(NC(=O)COc2ccc(Br)cc2)c(OC)c1	none (no result: PKD1 kinase inh, Hsp70 act, p97 inhibitor, RBBP9 inh)
Oc1ccccc1N=Cc1c(O)ccc2ccccc12	none (no result: PKD1 kinase inh, Hsp70 act, PP5 inh, PP1 inh)
Cn1c(=O)c2c(nc(N/N=C3\CCCc4ccccc43)n2Cc2ccc(F)cc2)n(C)c1=O	none
COC(=O)C1C(=O)OC(C)(C)C1C(C)C(=O)c1ccccc1 (stereo unspecified)	RBBP9 inh 14.5 | RBBP9 inh conf inactive
Cc1nn(Cc2c(F)c(F)c(F)c(F)c2F)c(C)c1NC(=O)c1ccc(COc2ccc(Cl)cc2Cl)o1	PP5 inh 10.1 | PP5 inh confirm inactive | PP1 inh counter inactive
O=C(Cc1ccccc1)N/N=C/c1cc(Br)cc(Cl)c1O	none
CN(C)/N=C/c1c(O)ccc2ccccc12	none
CN(Cc1ccccc1)C(=S)Nc1ccc2nc3n(c(=O)c2c1)CCCCC3	none
CCN(CC)C(=O)CSc1nc2ccccc2c(=O)n1-c1cccc(OC)c1	none
CNC(=O)C(=O)Nc1c(O)c2ccccc2[nH]c1=O	RBBP9 inh 17.9 (no result: PKD1 kinase inh, Hsp70 act) | RBBP9 inh conf inactive
COc1ccc(/C=C2/C(=O)N(c3ccccc3)N=C2C)cc1	none (no result: PKD1 kinase inh, Hsp70 act, p97 inhibitor, RBBP9 inh)
CC(=O)Nc1c(F)cc(Br)cc1F	RBBP9 inh 16.4 (no result: PKD1 kinase inh, Hsp70 act) | RBBP9 inh conf inactive
O=C(COc1ccccc1)Nc1ccc(S(=O)(=O)N2CCCCCC2)cc1	none
O=C(CSc1ccc2ccccc2n1)c1ccccc1	RBBP9 inh 17.5 (no result: PKD1 kinase inh, Hsp70 act) | RBBP9 inh conf inactive
